Laboratory results reported in ChEMBL document CHEMBL1148356, “Synthesis and biological evaluation of 3-heterocyclyl-7,8,9,10-tetrahydro-(7,10-ethano)-1,2,4-triazolo[3,4-a]phthalazines and analogues as subtype-selective inverse agonists for the GABA(A)alpha5 benzodiazepine binding site” (J Med Chem, 2004).
Active and inactive are the calls of the source. No cut-off for these calls is given here.

Tests used:
[1] = Oral bioavailability in rat; format: ADME, organism-based; details: in vivo
Method in brief: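 Male SD rats with jugular cannulas were fasted overnight and dosed either by tail-vein IV bolus or orally (n = 3 per route). Serial jugular blood samples were taken up to 8 h. Plasma was frozen at −20 °C, protein-precipitated with acetonitrile containing internal standard, and quantified by LC-MS/MS.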

[2] = molecular target: GABA-A receptor; alpha-1/beta-3/gamma-2 (Homo sapiens) (UniProt P14867+P18507+P28472); experiment: Percent change in electrophysiological response in Xenopus oocytes expressing Alpha1-beta3-gamma2 GABA-A receptor; format: functional, cell-based; details: Oocyte
Method in brief: (§1)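 Two-electrode voltage clamp on Xenopus oocytes injected with human GABA-A subunit cDNAs, 24-72 h expression, perfused with modified Barth's medium at pH 7.5, clamped between -40 and -70 mV. The GABA EC20 was titrated against a 3 mM GABA maximum. […] Result is % change of control current, mean ± SE of ≥4 oocytes.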

[3] = molecular target: T1, GABA-A receptor; alpha-1/beta-3/gamma-2 (Homo sapiens, UniProt P14867+P18507+P28472); experiment: Binding affinity towards human alpha-1-beta-3-gamma-2 GABA-A receptor using [3H]Ro-151788 expressed in L(tk-) cells; format: cell-based
T1 sequence (P14867 whole entry): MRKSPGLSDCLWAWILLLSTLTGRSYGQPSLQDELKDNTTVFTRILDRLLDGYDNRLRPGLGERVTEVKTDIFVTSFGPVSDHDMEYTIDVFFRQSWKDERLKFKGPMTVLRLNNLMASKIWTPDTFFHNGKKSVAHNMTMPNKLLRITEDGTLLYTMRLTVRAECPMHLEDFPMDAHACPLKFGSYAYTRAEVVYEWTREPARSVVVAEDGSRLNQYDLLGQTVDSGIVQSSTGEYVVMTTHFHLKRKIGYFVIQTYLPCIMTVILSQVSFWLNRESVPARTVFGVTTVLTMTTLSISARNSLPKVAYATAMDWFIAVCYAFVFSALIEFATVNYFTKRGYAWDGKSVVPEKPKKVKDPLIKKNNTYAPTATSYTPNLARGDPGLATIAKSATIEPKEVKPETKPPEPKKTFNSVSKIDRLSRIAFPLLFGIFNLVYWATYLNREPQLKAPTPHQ
T1 sequence (P18507 whole entry): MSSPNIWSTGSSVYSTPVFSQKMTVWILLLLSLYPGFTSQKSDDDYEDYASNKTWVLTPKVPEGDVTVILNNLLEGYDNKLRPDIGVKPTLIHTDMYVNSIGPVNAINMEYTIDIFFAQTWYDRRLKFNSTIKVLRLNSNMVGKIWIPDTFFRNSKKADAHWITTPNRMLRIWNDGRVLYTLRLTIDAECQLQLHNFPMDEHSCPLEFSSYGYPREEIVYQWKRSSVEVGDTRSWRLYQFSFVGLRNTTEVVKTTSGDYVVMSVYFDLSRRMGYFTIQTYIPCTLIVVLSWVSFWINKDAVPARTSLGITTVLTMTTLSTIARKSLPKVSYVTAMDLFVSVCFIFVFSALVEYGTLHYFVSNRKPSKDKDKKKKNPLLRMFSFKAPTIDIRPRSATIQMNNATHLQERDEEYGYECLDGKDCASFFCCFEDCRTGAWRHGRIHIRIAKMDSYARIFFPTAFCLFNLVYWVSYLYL
T1 sequence (P28472 whole entry): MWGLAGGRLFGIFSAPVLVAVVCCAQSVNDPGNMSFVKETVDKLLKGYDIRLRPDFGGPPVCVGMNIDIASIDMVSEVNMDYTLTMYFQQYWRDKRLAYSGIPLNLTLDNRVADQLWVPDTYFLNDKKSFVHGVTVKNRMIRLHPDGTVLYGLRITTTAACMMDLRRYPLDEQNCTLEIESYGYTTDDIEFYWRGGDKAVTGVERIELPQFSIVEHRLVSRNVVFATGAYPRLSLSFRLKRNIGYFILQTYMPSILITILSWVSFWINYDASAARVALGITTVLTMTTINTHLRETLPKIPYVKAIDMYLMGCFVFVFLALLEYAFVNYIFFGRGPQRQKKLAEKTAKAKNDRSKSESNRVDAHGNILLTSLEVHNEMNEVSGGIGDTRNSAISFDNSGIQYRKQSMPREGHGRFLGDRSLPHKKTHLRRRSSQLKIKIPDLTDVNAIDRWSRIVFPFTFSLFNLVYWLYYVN

[4] = molecular target: T2, GABA-A receptor; alpha-3/beta-3/gamma-2 (Homo sapiens) (UniProt P18507+P28472+P34903); experiment: Percent maximum change in electrophysiological response in Xenopus oocytes expressing alpha-3-beta-3-gamma-2 GABA-A receptor; format: functional, cell-based; details: Oocyte; method in brief: as §1
[5] = molecular target: T3, GABA-A receptor; alpha-3/beta-3/gamma-2 (Homo sapiens, UniProt P18507+P28472+P34903); experiment: Binding affinity towards human gamma-aminobutyric-acid A receptor alpha-3-beta-3-gamma-2 using [3H]Ro-151788 expressed in L(tk-) cells; format: cell-based
T3 sequence (P18507 whole entry): T1 sequence (P18507 whole entry)
T3 sequence (P28472 whole entry): T1 sequence (P28472 whole entry)
T3 sequence (P34903 whole entry): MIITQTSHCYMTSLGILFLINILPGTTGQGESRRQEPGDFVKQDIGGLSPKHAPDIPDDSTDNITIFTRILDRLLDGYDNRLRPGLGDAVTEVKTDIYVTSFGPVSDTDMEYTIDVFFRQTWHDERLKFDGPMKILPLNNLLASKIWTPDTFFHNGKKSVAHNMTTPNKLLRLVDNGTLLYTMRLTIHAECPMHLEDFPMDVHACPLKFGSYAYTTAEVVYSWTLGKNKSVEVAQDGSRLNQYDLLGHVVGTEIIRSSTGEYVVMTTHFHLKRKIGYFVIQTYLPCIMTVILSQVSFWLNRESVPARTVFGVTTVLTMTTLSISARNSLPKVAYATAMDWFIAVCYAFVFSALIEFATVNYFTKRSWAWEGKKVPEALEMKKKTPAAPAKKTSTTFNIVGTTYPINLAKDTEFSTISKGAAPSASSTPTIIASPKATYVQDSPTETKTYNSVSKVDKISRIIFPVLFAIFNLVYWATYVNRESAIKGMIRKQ

[6] = molecular target: T4, GABA-A receptor; alpha-2/beta-3/gamma-2 (Homo sapiens) (UniProt P18507+P28472+P47869); experiment: Percent maximum change in electrophysiological response in Xenopus oocytes expressing alpha-2-beta-3-gamma-2 GABA-A receptor; format: functional, cell-based; details: Oocyte; method in brief: as §1
[7] = molecular target: T2, GABA-A receptor; alpha-3/beta-3/gamma-2 (Homo sapiens); experiment: Percent change in electrophysiological response in Xenopus oocytes expressing Alpha3-beta3-gamma2 GABA-A receptor; format: functional, cell-based; details: Oocyte; method in brief: as §1
[8] = molecular target: GABA-A receptor; alpha-6/beta-3/gamma-2 (Homo sapiens, UniProt P18507+P28472+Q16445); experiment: Inhibition of [3H]Ro-151788 binding to human alpha-6-beta-3-gamma-2 GABA-A receptor expressed in L(tk-) cells; format: cell-based
Rattus norvegicus = experiment: Tested for cognitive performance in rats in delayed matching-to-place version of water maze test at 1 mg/kg p.o.; Significant enhancement in performance; format: functional, organism-based; set-up: dose 1 mg/kg
[9] = molecular target: T4, GABA-A receptor; alpha-2/beta-3/gamma-2 (Homo sapiens); experiment: Percent change in electrophysiological response in Xenopus oocytes expressing Alpha2-beta3-gamma2 GABA-A receptor; format: functional, cell-based; details: Oocyte; method in brief: as §1

GABA-A receptor; alpha-6/beta-3/gamma-2, sequence (Q16445 whole entry, one chain of several): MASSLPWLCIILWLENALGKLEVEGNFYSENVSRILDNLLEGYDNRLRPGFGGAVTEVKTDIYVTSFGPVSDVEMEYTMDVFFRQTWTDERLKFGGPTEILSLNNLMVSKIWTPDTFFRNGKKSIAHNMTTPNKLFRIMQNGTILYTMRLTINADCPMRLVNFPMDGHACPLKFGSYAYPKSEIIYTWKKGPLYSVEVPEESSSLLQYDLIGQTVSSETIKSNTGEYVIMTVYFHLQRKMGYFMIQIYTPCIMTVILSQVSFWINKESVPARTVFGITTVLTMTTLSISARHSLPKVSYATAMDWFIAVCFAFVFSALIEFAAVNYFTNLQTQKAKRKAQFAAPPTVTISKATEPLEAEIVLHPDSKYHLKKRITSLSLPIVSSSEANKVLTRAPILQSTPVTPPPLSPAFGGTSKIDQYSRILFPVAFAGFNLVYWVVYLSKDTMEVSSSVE

bioavailability [1]: 41% | Efficacy [2]: -2% | Ki [3]: 1.4 nM | Efficacy [4]: -17% | Ki [5]: 1.4 nM | Efficacy [6]: -7% | Efficacy [7]: -4% | Ki [8]: 4410 nM | Efficacy [9]: 15%
SMILES: Cc1cc(-c2nnc3c4ccccc4c(OCc4ccccn4)nn23)no1
Activity (Rattus norvegicus): Active
